Hits are enriched below; roughly 1.8% of the tested compounds scored in any of these assays.
MT1-MMP act inh: inhibitors of human MT1-MMP activation. P50281. HT1080 RFP-PRO-GFP cells, GFP/RFP ratio fluorescence, overnight; percent of plate control window, DMSO zero. GFP/RFP ratio change, % at 20 µM. actives 0.061% (n = 360,000);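 active means GFP/RFP ratio change of at least 30% with cell ATP level not reduced by more than half and red fluorescence within 50% of control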
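Material – HT1080 RFP-PRO-GFP cells · Control set – DMSO wells and RFP-L50D-GFP cells · Incubation – overnight cell settling, then overnight compound exposure, 37 °C, 5% CO2 · Compound dosing – single-point 20 µM compound, 1% DMSO · Read-out – GFP/RFP fluorescence ratio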
iPSC survival up: enhancers of human iPSC single-cell survival; hiPSC single-cell survival, ATPlite luminescence; 100% = ROCK inhibitor wells, 0% = DMSO; survival enhancement, % at 20 µM; actives 0.044% (n = 360,000); AID 602274; in the data active means survival enhancement above about 18%;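 further: cells exposed to compounds for 16 hours before the ATP read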
SKN-1 inh: blocks SKN-1 activity in C. elegans. C. elegans VP596 Pgst-4::GFP/RFP ratio, acrylamide-induced, 24 h. inhibition, % at 21.8 µM. actives 0.49% (n = 360,000);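 active means interference check ratio from 0.5 to 1.5 plus GFP to RFP signal ratio inhibition reaching or exceeding a fixed threshold, cut at about 30% in these data, passing the limit was not always enough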
Ecoli rRNA inh: selective bacterial rRNA inhibition in E. coli. E. coli WT GFP vs humanized-ribosome RFP mutants, fluorescence, 24 h; active compounds read low; DMSO median 0, no signal -100. GFP signal change (wild-type ribosome), % (concentration not given with the values). actives 1.6% (n = 350,000). AID 720706;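 active means significant combined selectivity score with lowered wild-type GFP, culture density cut under 30%, mutant RFP and density less affected; inactive means any of these conditions unmet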
DAGLB inh: blocks human DAGLB lipase activity; actives 0.059% (n = 340,000); HEK293T DAGLB membrane lysate, EnzChek fluorogenic substrate; Q8NCG7; inhibition, % at 5.17 µM; in the data active means inhibition above about 34%;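 further: 0% = enzyme with vehicle and 100% = wells lacking enzyme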
Cneo AK release: Cryptococcus neoformans lysis via adenylate kinase release. C. neoformans lysis, adenylate kinase release luminescence, 4 h; normalised: neutral wells 0, clomiphene wells 100. actives 0.2% (n = 360,000). lysis activity, % at 15 µM;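 active means mean lysis activity across replicates of at least 80%, whatever share of replicates individually reach that level; inactive means mean lysis activity below 80%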
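Test system: log-phase Cryptococcus neoformans yeast cells. Input: 5 × 10^6 yeast cells/mL. Medium: fresh YPD growth medium. Doses: single dose. Incubation: static 4 h at 37 °C with compound, 1 h detection. Measured by: luminescent adenylate kinase detection reagent. Read-out: signal increase indicating cell lysis. Benchmarks: Clomiphene.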
An asterisk follows results filed as active; · = no result given; ! = not active in a repeat.

SMILES	MT1-MMP act inh	iPSC survival up	SKN-1 inh	Ecoli rRNA inh	DAGLB inh	Cneo AK release
C/C=C/c1cnc2c(c1)C(=O)N([C@@H](C)CO)C[C@H](C)[C@@H](CN(C)C(=O)C1CCCCC1)O2	·	·	·	5	·	0
C[C@H]1CN([C@@H](C)CO)C(=O)Cc2cc(NS(C)(=O)=O)ccc2O[C@@H]1CN(C)Cc1ccc(Cl)c(Cl)c1	-4	5	6	-13	-3	112*!
C[C@@H]1CCCCO[C@H](CN(C)S(=O)(=O)c2ccccc2)[C@H](C)CN([C@@H](C)CO)C(=O)c2cc(NC(=O)Nc3ccc(C(F)(F)F)cc3)ccc2O1	·	·	·	2	·	5
CC[n+]1ccccc1/C=C/c1ccc(N(C)C)cc1	-85	-2	41*	79	-3	1
Cc1oc(-c2cccs2)nc1CN1CC[C@@](O)(c2ccccc2)[C@H]2CCCC[C@@H]21	-1	-2	5	·	1	-8
O=C(Nc1cccc(Cl)c1)c1cc(-c2ccco2)on1	1	0	39*	3	-4	0
O=C(Nc1ccc(Cl)cn1)c1ccc(Oc2ccccc2)cc1	3	0	-5	2	-11	-4
CCOc1ccccc1NC(=S)NNS(=O)(=O)c1c(C)cc(C)cc1C	3	4	-12	-16*	-4	·
O=C(/C=C/c1ccc(F)cc1)NC(=S)N1CCN(Cc2ccccc2)CC1	3	0	-5	-34*	-7	18
COc1cccc(C(=O)/C=C/Nc2ccc(S(=O)(=O)Nc3onc(C)c3C)cc2)c1	4	1	16	10	2	·
C[C@H](CO)N1C[C@H](C)[C@@H](CN(C)Cc2ccccc2)Oc2cc(C#CC3CC3)ccc2S1(=O)=O	·	·	·	-4	·	9
CCC(=O)Nc1ccc2c(c1)OC[C@@H](C)N(C(=O)NC(C)C)C[C@@H](C)[C@H](OC)CN(C)C2=O	·	·	·	2	·	·
CN(C(=O)C1Cc2c(-c3ccccc3Oc3ccccc3)ccnc2O1)c1ccccc1 (stereo not drawn)	-2	0	35*	4	·	-1
CCOC(=O)CC1(c2ccc(OC)c(OC)c2)C(=O)c2ccccc2C1=O	3	0	-5	-27*	-2	·
COc1ccc(S(=O)(=O)Nc2ccc3c(c2)CC(=O)N([C@H](C)CO)C[C@H](C)[C@@H](CN(C)C(=O)NC2CCCCC2)O3)cc1	·	·	·	1	·	1
O=C(N/N=C/c1cn(-c2ccccc2)nc1-c1cccnc1)c1ccc(F)cc1	2	0	7	-25*	-6	·
CSc1ccc(N=Nc2c(C)[nH]n(C)c2=O)cc1	8	1	20	-24*	10	·
Cc1ccc(C23CC4CC(CC(C(N)=O)(C4)C2)C3)cc1	2	-1	9	-23*	-1	0
COCC(=O)N(C)C[C@H]1Oc2cc(-c3ccc(C#N)cc3)ccc2S(=O)(=O)N([C@@H](C)CO)C[C@H]1C	·	·	·	3	·	0
C[C@H](O)C#Cc1ccc2c(c1)O[C@@H](CN(C)C(=O)Nc1ccccc1)[C@@H](C)CN([C@@H](C)CO)S2(=O)=O	·	·	·	-2	·	-2
CCCCSc1nc2c(cnn2-c2ccccc2)c(=O)n1N	5	-1	19	-11	-4	0
CC(C)C[C@H]1COCc2cn(nn2)CC[C@@H](Cc2cccc(Cl)c2)C(=O)N1	·	·	·	-2	·	·
Clc1cccc(CSc2ncn(-c3ccccc3)n2)c1	-1	2	49*	-48	-5	1
CCN(CC)S(=O)(=O)c1ccc(N2CCN(c3cccc(OC)c3)CC2)c([N+](=O)[O-])c1	9	-1	-4	·	1	3
COc1ccccc1C(=O)Nc1ccc2c(c1)C(=O)N(C)[C@@H]1CC[C@@H](CC(=O)NCc3ccc(Cl)c(Cl)c3)O[C@H]1CO2	·	·	·	-4	·	4
N#Cc1c(NC(=O)c2ccccc2Cl)n(Cc2ccccc2)c2nc3ccccc3nc12	-78	0	18	-17*	8	·
CCOC(=O)C1=NNC(C(=O)c2ccc(C)cc2)C1c1ccc(C)cc1 (stereo not drawn)	0	7	0	·	-5	1
